Published values from different studies.
Target: Mitogen-activated protein kinase 11 (MAPK11, Homo sapiens, UniProt Q15759)

SMILES	observed	mode	method	concentration	measurement	value
Cc1nn(C)cc1-c1nc2c(N3CCN(Cc4ccc(Cl)cc4)CC3)c(Cl)cnc2[nH]1	binding		competition with immobilised ligand	1 µM	remaining binding	100%
CC(C)(C)c1cc(C=C(C#N)C#N)cc(Br)c1O	enzyme activity	inhibitor		0.5 µM	remaining activity	100%
Cn1cc(-c2cccc(N3CCc4c(sc5c4CC(C)(C)C5)C3=O)c2CO)cc(Nc2ccncn2)c1=O	enzyme activity	inhibitor		1 µM	inhibition	6%
Nc1ncc(-c2nc(N3CCOCC3)nc(N3CCOCC3)n2)c(C(F)F)n1	binding		competition with immobilised ligand	10 µM	remaining binding	98%
Cn1cncc1[C@@](O)(COc1ccc(C#N)cc1-c1ccc(OC(F)(F)F)cc1)c1ccc(C#N)cc1	cell-free assay		competition with immobilised ligand	1 µM	remaining binding	96%
Cn1cc(-c2cc(F)cc(N3CCn4c(cc5c4CCCC5)C3=O)c2CO)cc(Nc2ccc(N3CCN(C4COC4)CC3)cn2)c1=O	enzyme activity	inhibitor		0.1 µM	inhibition	11%
O=c1[nH]c2ccccc2n1C1CCN(Cc2ccc(-c3[nH]c4cc5ncnc5cc4nc3-c3ccccc3)cc2)CC1	cell-free assay			0.5 µM	remaining signal	102%
COc1ncccc1-c1cnn2ccc(N3CCN(C(=O)OC(C)C)CC3)nc12	binding		competition with immobilised ligand	1 µM	remaining binding	89%
